Experimental data collected from several papers.
Each line is one published result; the experiments were not run side by side.
Organism: Staphylococcus aureus
Read-out: microbial growth

| Structure (SMILES) | method | strain | time | setting | MIC |
| --- | --- | --- | --- | --- | --- |
| O=[N+]([O-])c1ccc(-c2nc3cc(Cl)ccc3[nH]2)o1 | broth dilution | ATCC700699 MRSA |  | drug-resistant strain | 2 µg/mL |
| CC1(C)CC[C@]2(C(=O)O)CC[C@]3(C)C(=CC[C@@H]4[C@@]5(C)CC[C@H](O)C(C)(C)[C@@H]5CC[C@]43C)[C@@H]2C1 |  | ATCC25923 |  |  | 32 µg/mL |
| CN[C@H](CC(C)C)C(=O)N[C@H]1C(=O)N[C@@H](CC(N)=O)C(=O)N[C@H]2C(=O)N[C@H]3C(=O)N[C@H](C(=O)N[C@H](C(=O)O)c4cc(O)cc(O)c4-c4cc3ccc4O)[C@H](O)c3ccc(c(Cl)c3)Oc3cc2cc(c3O[C@@H]2O[C@H](CO)[C@@H](O)[C@H](O)[C@H]2O[C@H]2C[C@](C)(N)[C@H](O)[C@H](C)O2)Oc2ccc(cc2Cl)[C@H]1O | broth dilution | ATCC29213 |  |  | 1 µg/mL |
| COc1cccc(OC)c1C(=O)N[C@@H]1C(=O)N2[C@@H]1SC(C)(C)[C@@H]2C(=O)O |  | ATCCBAA1717 |  | drug-resistant strain, clinical isolate | > 64 µg/mL |
| COC(=O)c1cc(-c2cccc(NC(=O)Nc3ccccc3F)c2)on1 | broth dilution | ATCC29213 |  |  | > 64 µg/mL |
| CCN1CCN(C(=O)Cc2ccc(Nc3ncc(F)c(Nc4ccc(C(=O)Nc5ccccc5Cl)cc4)n3)cc2)CC1 |  | NCTC8325 |  |  | > 30 µM |
| Cc1ccc2nc(-c3ccco3)[nH]c2c1 | broth dilution | ATCC43300 MRSA |  | drug-resistant strain | 256 µg/mL |
| CCCCCCCC/C=C\CCCCCCCC(=O)C(F)(F)P(=O)(O)O |  | ATCC33591 MRSA |  | drug-resistant strain | > 200 µg/mL |
| CCCCCCC#Cc1cncc(-c2nnc(SCc3cc([N+](=O)[O-])cc([N+](=O)[O-])c3)n2C)c1 |  | MRSA |  | drug-resistant strain | ≥ 20 µg/mL |
| C=CCn1c(-c2ccc(Cl)cc2)nc2ccccc21 | broth dilution | ATCC43300 MRSA |  | drug-resistant strain | 128 µg/mL |
| COC(=O)c1cc(-c2cccc(NC(=O)Nc3ccccc3OC)c2)on1 | broth dilution | ATCC29213 |  |  | > 64 µg/mL |
| Cc1ccc2[nH]c3c(c2c1)CCCC3NCCc1ccc(Br)cc1 (stereo not drawn) | broth dilution | ATCC29213 |  |  | 4 µg/mL |
| c1cncc(-c2nc3ccccc3[nH]2)c1 | broth dilution | ATCC43300 MRSA |  | drug-resistant strain | 256 µg/mL |
| CNC(C)[C@@H]1CC[C@@H](N)[C@@H](O[C@H]2[C@H](O)[C@@H](O[C@H]3OC[C@](C)(O)[C@H](NC)[C@H]3O)[C@H](N)C[C@@H]2N)O1 (stereo partly drawn) |  | NCTC8325 |  |  | 0.5 to 1 µM |
| Cc1ccc2[nH]c3c(c2c1)CCCC3NCCc1ccc(O)cc1 (stereo not drawn) | broth dilution | MRSA USA300 |  |  | 16 µg/mL |
| CCC1C(=NOCc2cn(-c3ccccc3)nn2)CC(c2ccccc2)OC1c1ccccc1 (stereo not drawn) | broth dilution | MTCC96 | 24 h |  | 50 µg/mL |
| COC(=O)c1cc(-c2cccc(NC(=O)Nc3ccccc3C)c2)on1 | broth dilution | ATCC29213 |  |  | > 64 µg/mL |
| Cc1ccc2nc(-c3ccc4c(c3)OCO4)[nH]c2c1 | broth dilution | ATCC43300 MRSA |  | drug-resistant strain | 512 µg/mL |

| Structure (SMILES) | method | strain | time | setting | MIC |
| --- | --- | --- | --- | --- | --- |
| O=C(Nc1ccc(O)cc1)Nc1ccc(Cl)c(C(F)(F)F)c1 |  | NCTC8325 |  |  | 100 µM |
| COC(=O)c1cc(-c2cccc(NC(=S)Nc3ccc(C)cc3)c2)on1 | broth dilution | ATCC29213 |  |  | > 64 µg/mL |
| O=[N+]([O-])c1ccc(/C=N/Nc2nc(Nc3ccccc3)nc(Nc3ccccc3)n2)o1 |  | ATCC43300 |  |  | 2.4 µM |
| CN(C)[C@@H]1C(O)=C(C(N)=O)C(=O)[C@@]2(O)C(O)=C3C(=O)c4c(O)cccc4[C@@](C)(O)[C@H]3C[C@@H]12 |  | USA300 |  |  | 256 µg/mL |
| COc1ccc(-c2nc3ccccc3n2Cc2ccccc2)cc1OC | broth dilution | ATCC43300 MRSA |  | drug-resistant strain | 8 µg/mL |
| [H]/N=C(/N)N[C@H]1[C@H](O)[C@@H](O)[C@H](O[C@@H]2O[C@@H](C)[C@](O)(C=O)[C@H]2O[C@@H]2O[C@@H](CO)[C@H](O)[C@@H](O)[C@@H]2NC)[C@@H](N/C(N)=N\[H])[C@@H]1O |  | USA300 |  |  | 64 µg/mL |
| CCOc1ccc(-c2nc3ccc(C)cc3[nH]2)cc1 | broth dilution | ATCC43300 MRSA |  | drug-resistant strain | 256 µg/mL |
| CCCCCCCC(=O)NP(=O)(O)O |  | ATCC33591 MRSA |  | drug-resistant strain | > 200 µg/mL |
| CCCCCC/C=C\CCCCCCCCCc1cc(O)cc(O)c1 | broth dilution | USA300 |  | drug-resistant strain | > 64 µg/mL |
| Fc1cccc(Cl)c1-c1nc2ccccc2[nH]1 | broth dilution | ATCC43300 MRSA |  | drug-resistant strain | 128 µg/mL |
| COC(=O)c1cc(-c2cccc(NC(=S)Nc3ccc(OC)cc3)c2)on1 | broth dilution | ATCC29213 |  |  | > 64 µg/mL |
| COc1ccc(OS(=O)(=O)NC(=O)CCCCc2ccccc2)cc1 |  | ATCC33591 MRSA |  | drug-resistant strain | > 200 µg/mL |
| COC(=O)c1cc(-c2cccc(NC(=O)NCc3ccccc3)c2)on1 | broth dilution | ATCC29213 |  |  | > 64 µg/mL |
| CN[C@H](CC(C)C)C(=O)N[C@H]1C(=O)N[C@@H](CC(N)=O)C(=O)N[C@H]2C(=O)N[C@H]3C(=O)N[C@H](C(=O)N[C@H](C(=O)O)c4cc(O)cc(O)c4-c4cc3ccc4O)[C@H](O)c3ccc(c(Cl)c3)Oc3cc2cc(c3O[C@@H]2O[C@H](CO)[C@@H](O)[C@H](O)[C@H]2O[C@H]2C[C@](C)(N)[C@H](O)[C@H](C)O2)Oc2ccc(cc2Cl)[C@H]1O |  | ATCC700699 |  | drug-resistant strain | 0.39 µg/mL |
| COC(=O)c1cc(-c2cccc(NC(=O)Nc3cccc(Cl)c3)c2)on1 | broth dilution | ATCC29213 |  |  | > 64 µg/mL |
| COc1ccc(-c2nc3ccc(C)cc3[nH]2)cc1OC | broth dilution | ATCC43300 MRSA |  | drug-resistant strain | 256 µg/mL |
| COC(=O)c1cc(-c2cccc(NC(=O)Nc3cccc(F)c3)c2)on1 | broth dilution | ATCC29213 |  |  | > 64 µg/mL |
| O=C(CCCCC1CCCCC1)CP(=O)(O)O |  | ATCC33591 MRSA |  | drug-resistant strain | > 200 µg/mL |
